Rows were chosen to be rich in hits. Some 1.3% of all compounds tested hit in one or more screens of this group.
proCasp3 act = activators of human procaspase-3 D3A mutant, primary screen, biochemical, absorbance, PC-3 D3A mutant, single concentration; Caspase-3 (Homo sapiens), P42574; hit rate 0.11% among 330,000; recombinant procaspase-3 D3A, Ac-DEVD-pNA absorbance 405 nm; activation, % at 8.5 µM; AID 463141, 2010;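 active = activation above the mean of all tested compounds plus 3 SD, cut at about 21% in these data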;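 also: 0% = DMSO alone and 100% = DMSO wells spiked with extra 5 µM PC-3 D3A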
Target sequence (P42574 whole entry D9A/D28A/D175A): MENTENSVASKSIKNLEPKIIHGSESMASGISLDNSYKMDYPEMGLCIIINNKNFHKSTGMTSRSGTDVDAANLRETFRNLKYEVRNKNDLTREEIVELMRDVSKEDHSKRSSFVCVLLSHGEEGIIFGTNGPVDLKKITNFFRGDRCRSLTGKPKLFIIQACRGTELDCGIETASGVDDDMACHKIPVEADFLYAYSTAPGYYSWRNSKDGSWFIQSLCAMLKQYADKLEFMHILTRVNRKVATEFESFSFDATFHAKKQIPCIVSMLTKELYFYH
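Assay system – Procaspase-3 D3A mutant · Benchmarks – DMSO low control, extra-enzyme high control · Technique – 405 nm absorbance of p-nitroaniline, reads at 0 and 120 min · Doses – 8.5 µM nominal · Measure – % activation between DMSO and enzyme-spiked controls · Also added – Ac-DEVD-pNA chromogenic peptide substrate · Schedule – 1 h compound preincubation, 2 h substrate hydrolysis at 25 °C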
CHT inh = inhibitors of human choline transporter CHT | High affinity choline transporter 1 (Homo sapiens), Q9GZV3 | CHT-expressing cells, membrane potential dye, choline response; active compounds read low | B-score at 10 µM | hit rate 0.86% among 310,000 | AID 488975, 2010;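 active = B-score over 3 SD under the library average, and starting fluorescence ratio not unusually high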;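 also: choline stimulus applied at its EC90 after an EC20 pre-addition; B-score computed on integrated fluorescence ratio after choline addition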
CHT PAM = CHT positive allosteric modulators, primary screen, cell-based, membrane potential dye, choline EC20. High affinity choline transporter 1 (Homo sapiens), Q9GZV3. CHT-expressing cells; active compounds read high; LV-AA mutant CHT in HEK293 cells. B-score at 10 µM. hit rate 0.49% among 310,000;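 active = initial fluorescence not abnormally high and integrated response B-score, plate-corrected, over 3 SD above library mean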
procasp7 counter = procaspase-7 activators, primary screen, counter-screen for procaspase-3 activator project, biochemical, absorbance, HTS, human; Caspase-7 (Homo sapiens), P55210; recombinant procaspase-7, Ac-DEVD-pNA absorbance 405 nm; D23A/D198A/D206A triple mutant, cannot self-cleave; scale: DMSO 0, 5 µM enzyme 100; activation, % at 8.5 µM; hit rate 0.093% among 330,000; AID 463210, 2010;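 active = percent activation above the screen-wide mean plus 3 SD, cut at about 25% in these data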
Target sequence (P55210 whole entry D23A/D198A/D206A): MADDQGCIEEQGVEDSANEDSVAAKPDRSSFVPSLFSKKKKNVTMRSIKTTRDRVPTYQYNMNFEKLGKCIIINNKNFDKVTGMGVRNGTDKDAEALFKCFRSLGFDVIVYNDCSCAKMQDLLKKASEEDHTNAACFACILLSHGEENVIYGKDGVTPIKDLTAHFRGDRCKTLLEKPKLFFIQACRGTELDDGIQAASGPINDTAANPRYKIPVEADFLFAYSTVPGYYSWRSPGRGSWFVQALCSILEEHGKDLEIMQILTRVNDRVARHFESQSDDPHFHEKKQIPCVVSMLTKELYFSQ
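System: Procaspase-7 triple mutant (PC-7 D3A); measure: % activation from two-timepoint absorbance difference, scaled to controls; times: 1 h compound preincubation, 2 h substrate cleavage, 25 °C; also added: Ac-DEVD-pNA substrate, 400 µM as added; measured by: Epi-absorbance of released pNA at 405 nm, two timepoints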
CHT activ conf = CHT activators, confirmation, cell-based, membrane potential dye, duplicate | hit rate 91% among 2,500 | CHT-expressing cells, membrane potential dye fluorescence (FDSS); % of choline EC20–EC90 response window; HEK293 expressing CHT LV-AA mutant; choline added at its EC20 | activation, % at 10 µM | shares compounds with CHT PAM;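 active = primary screen active, with duplicate mean activation above negative control mean plus 3 SD, cut at about 11% in these data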
HEK293 MP dye = membrane potential response in parental HEK293 cells, counter-screen for CHT activator project, cell-based, membrane potential dye | ratio readout change at 10 µM, hits read low | AID 623908, 2012 | hit rate 62% among 2,500 | shares compounds with CHT PAM | membrane potential dye fluorescence (FDSS); measured after EC20 choline addition;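 active = duplicate-averaged ratio beyond 3 SD from buffer wells, up or down, though filed actives are nearly all decreases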
Active calls of the source: *; i = inactive; . = no result given.

SMILES	proCasp3 act	CHT inh	CHT PAM	procasp7 counter	CHT activ conf	HEK293 MP dye
CC(C)C[C@H](CO)Nc1nc(Nc2cccc(Cl)c2)c2ncn(C(C)C)c2n1	-2.4	i	i	5.2	.	.
Cc1ccc(NC(=O)CCN2C(=O)NC3(CCCC3)C2=O)c(C)c1	6.4	.	.	-2.7	.	.
CC(=O)Nc1ccc(S(=O)(=O)NC2(C(F)(F)F)NC(=O)N(Cc3ccccc3)C2=O)cc1 (stereo not given)	4.9	i	i	-2.0	.	.
CN(c1ccc(OCc2nnc(-c3ccccc3)o2)cc1)S(=O)(=O)c1ccccc1	3.8	i	i	5.3	26.9*	i
Cc1nnc(SCCn2c(N3CCN(C)CC3)nc3c2c(=O)n(C)c(=O)n3C)s1	6.5	i	7.66*	4.7	46.2*	-70.2*
COc1ccc(CCC(=O)OCC(=O)c2c(N)n(CC(C)C)c(=O)n(C)c2=O)cc1	-2.2	i	i	-5.0	.	.
C/C(=N\NC(=O)c1nn(C)cc1Br)c1ccncc1	-1.0	i	7.26*	-0.2	16.6*	-36.8*
COc1ccc(Cl)cc1C(=O)NNC(=O)c1ccncc1	2.3	i	i	6.0	.	.
CCC1CCCCN1CC(O)Cn1c2ccccc2n2c(=O)cc(C)c(C#N)c12 (stereo not given)	-0.3	i	7.7*	-0.2	39.5*	-27.9*
COCCNc1nnc(SCC(=O)Nc2nnc(-c3ccccc3)o2)s1	7.8	i	6.6*	3.0	4.5	i
Cn1c(=O)[nH]c(=O)c2c1nc(N1CCCCC1)n2CCSc1ncccn1	-4.5	i	8.02*	8.7	18.4*	-24*
O=C(N/N=C/c1cccs1)c1cc(-c2ccncc2)nc2ccccc12	3.6	i	i	9.8	43.7*	i
CCc1ccc(/C=N/NC(=O)c2cc(-c3ccncc3)nc3ccccc23)s1	-0.9	i	i	8.8	.	.
CCOC(=O)N1CCN(c2nc(-c3cccs3)nc3ccccc23)CC1	4.2	i	6.71*	5.1	29.8*	i
COc1cccc(-c2nnn(CC(=O)N3CCC(C)CC3)n2)c1	.	i	i	.	.	.
Cc1ccn2cc(CSc3ccccc3)nc2c1	2.3	i	i	13.8	.	.
Nc1cc(=O)[nH]c(SCC(=O)Nc2ccc(N3CCOCC3)cc2)n1	2.0	.	.	-6.5	.	.
Cc1ccsc1C(=O)C1CCCN(Cc2cccn2-c2ccc(Cl)cn2)C1 (stereo not given)	-11.1	i	16.1*	3.0	49.3*	i
Cc1cc(=O)n2c3ccccc3n(CC(O)CN3CCN(Cc4ccccc4)CC3)c2c1C#N (stereo not given)	11.8	i	7.62*	3.2	51.0*	-55*
O=C1c2cnc3nc(SCc4ccc(Cl)cc4)nn3c2CC2c3ccccc3CCN12 (stereo not given)	-12.2	i	6.95*	3.3	-2.4	i
Nc1nc2cc(S(=O)(=O)N3CCOCC3)ccc2o1	-15.8	.	.	-12.3	.	.
CC(C)CN(C(=O)CSc1nc(N)cc(N)n1)C1CCS(=O)(=O)C1 (stereo not given)	-0.2	.	.	-5.8	.	.
O=C(Nc1ccccc1)OC1CCC2CC1CCC2OC(=O)Nc1ccccc1 (stereo not given)	10.6	i	i	6.1	32.4*	i
CC1(C)CC(=O)C=C(Nc2ccc(Cl)cc2)C1	-2.3	i	i	-2.5	.	.
COc1ccc(C(=O)Nc2ccncc2)cc1OC	7.8	i	8.17*	1.2	38.7*	-50.2*
SMILES	proCasp3 act	CHT inh	CHT PAM	procasp7 counter	CHT activ conf	HEK293 MP dye
CCN(CC)S(=O)(=O)c1cnccc1N1CCN(c2cccc(Cl)c2)CC1	1.2	i	9.33*	5.0	12.8*	i
CCOC(=O)c1nnn2c1nc(N1CCN(C)CC1)c1ccccc12	4.6	i	8.61*	8.6	58.1*	-67.4*
CC1(C)Cc2c(sc3c2C(=O)N(c2ccccc2)C2=NCCN23)CS1	-3.0	i	i	3.4	.	.
O=C(COC(=O)c1c[nH]c2ccccc12)Nc1ccc(F)cc1	-1.8	.	.	-10.9	.	.
COc1ccc(-c2cn(-c3ccc(SC(F)F)cc3)c3[n+]2CCC3)cc1OC	0.3	i	6.25*	-4.7	31.9*	-39.4*
O=C(NCCCn1ccnc1)c1cc(-c2ccncc2)nc2ccccc12	-4.1	i	6.32*	-5.7	59.9*	-59.3*
Cc1ccccc1CSCc1nc2ccccc2[nH]1	10.7	i	i	2.7	.	.
Cc1ccc(C)c(CN2C(=O)CSc3ccc(C(=O)NCC(C)CN4CCC(C)CC4)cc32)c1 (stereo not given)	4.8	i	6.81*	4.5	39.6*	-33.8*
Cc1cc(=O)n(C)c(=O)n1CCCCCCN1CCCC1	4.3	i	i	2.0	43.6*	-33.7*
COc1ccccc1Nc1ncnc2c1c(C)c(C)n2CCO	.	i	i	.	.	.
O=C(NC1CCCC1)C(=O)N(Cc1cccnc1)C(C(=O)NC1CCCC1)c1ccco1 (stereo not given)	-3.8	i	i	1.4	.	.
O=C1N=C(N2CCCCC2)SC1=C1CCCCC1	-3.1	i	i	5.5	.	.
O=C(c1ccccc1)C1CCN(C(=O)c2c(F)cccc2F)CC1	0.3	i	i	0.8	.	.
CCCOc1cccc(NC(=O)c2c(-c3ccccc3)noc2C)c1	-0.3	i	i	-2.5	.	.
O=C(NC1(C(F)(F)F)Oc2ccccc2O1)N1CCCC1	-9.6	i	6.62*	-1.7	0.5	i
Cc1cc(=O)n(C)c(=O)n1CCCCCOc1cccc([N+](=O)[O-])c1	9.5	i	i	-13.2	.	.
COc1ccc(C(CCNC(C)c2ccccc2)c2ccc(F)cc2)cc1 (stereo not given)	5.1	i	i	1.6	43.8*	i
